Screening results as filed in PubChem.
This is a sample that favours compounds with a hit; in the whole collection about 1.4% have one here.
thrombin 1536 – human alpha-thrombin inhibitors, primary screen, counter-screen for coagulation protease inhibitor project, biochemical, 1536-well, fluorogenic AMC substrate. Boc-VPR-AMC fluorogenic substrate cleavage. inhibition, % at 5 µM. hit rate 0.26% among 220,000. AID 1046, 2008;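 active = inhibition at or above 40%; inactive = inhibition below 40%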;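 note: 0% = enzyme with no compound and 100% = wells without enzyme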
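Test system: human alpha-thrombin; medium: pH 7.5 Tris-saline with Tween 20; times: reaction at room temperature; signal: AMC fluorescence at 355 nm excitation and 460 nm emission; also added: Boc-VPR-AMC substrate, 15 µM final; dosing: one concentration per compound, 5 µM, with 0.2% DMSO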
KLK5 inh – human KLK5 protease inhibitors, primary screen, biochemical, 1536-well | hit rate 0.59% among 210,000 | inhibition, % at 5 µM | recombinant hK5, fluorogenic AMC substrate cleavage | AID 873, 2007;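 active = inhibition of 40% or more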;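 note: 0% = enzyme controls without compound and 100% = no-enzyme blanks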
Target sequence (Q9Y337 67-293 limits assumed): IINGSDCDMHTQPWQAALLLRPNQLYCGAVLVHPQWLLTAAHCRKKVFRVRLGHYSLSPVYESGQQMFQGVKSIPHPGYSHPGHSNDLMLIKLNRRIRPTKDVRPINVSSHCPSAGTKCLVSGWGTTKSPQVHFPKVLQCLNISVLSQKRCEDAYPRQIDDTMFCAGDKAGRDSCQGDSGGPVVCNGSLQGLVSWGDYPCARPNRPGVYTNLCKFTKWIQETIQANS
FXIIa inh – human FXIIa protease inhibitors, primary screen, biochemical, 1536-well | Coagulation factor XII (Homo sapiens), P00748 | purified FXIIa, Boc-QGR-AMC fluorogenic substrate, 2 h | inhibition, % at 5 µM | hit rate 0.3% among 220,000; in the data active = inhibition above about 40%;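 note: 0% = enzyme with no compound and 100% = blank without enzyme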
FXIa inh 1536 – human FXIa protease inhibitors, primary screen, biochemical, 1536-well; Coagulation factor XI (Homo sapiens), P03951; inhibition, % at 5 µM; hit rate 0.14% among 220,000; AID 798, 2007; purified FXIa, Boc-Glu-Ala-Arg-AMC fluorogenic substrate;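 active = inhibition of at least 40%; inactive = inhibition below 40%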;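 note: fluorescence of freed AMC excited at 355 nm; 0% = enzyme without compound and 100% = no enzyme blank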
Rce1 inhib – yeast Rce1p protease inhibitors, primary screen, biochemical, fluorescence, cell-free homogeneous. hit rate 0.27% among 290,000. CAAX prenyl protease 2 (Saccharomyces cerevisiae (strain ATCC 204508 / S288c)), Q03530. yeast membranes, quenched prenylated peptide cleavage fluorescence. calls only;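 active = fall in fluorescence gain of 50% or more versus controls, with final raw signal at or below 3038400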;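 note: plate controls were neutral control wells for no effect and wells lacking membranes for full effect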
Target sequence (Q03530 whole entry, looked up): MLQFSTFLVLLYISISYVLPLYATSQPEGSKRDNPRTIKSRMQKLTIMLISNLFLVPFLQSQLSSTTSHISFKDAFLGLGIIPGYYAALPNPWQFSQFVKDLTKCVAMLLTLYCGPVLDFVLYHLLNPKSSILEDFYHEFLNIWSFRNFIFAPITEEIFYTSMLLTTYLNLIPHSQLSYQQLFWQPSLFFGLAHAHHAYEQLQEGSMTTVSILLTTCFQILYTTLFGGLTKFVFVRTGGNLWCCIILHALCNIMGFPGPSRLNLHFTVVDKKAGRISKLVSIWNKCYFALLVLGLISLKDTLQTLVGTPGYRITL
CTSL1 counter – Fasciola hepatica cathepsin L1 inhibitors, primary screen, counter-screen for PFM18AAP inhibitor project, biochemical, QFRET, fluorogenic peptide substrate. hit rate 0.49% among 300,000. recombinant F. hepatica cathepsin L1, Z-Leu-Arg-MCA fluorescence. AID 1906, 2009. inhibition, % at 5.96 µM;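 active = inhibition above the mean of all tested compounds plus 3 SD, set per screening campaign, cut at about 17% in these data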;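 note: 0% = plate median of test compound wells and 100% = 1 µM Z-Phe-Ala-diazomethylketone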
Active calls of the source: *; i = inactive; . = not tested or not shown; + = active, no number.

SMILES	thrombin 1536	KLK5 inh	FXIIa inh	FXIa inh 1536	Rce1 inhib	CTSL1 counter
COc1ccc(S(=O)(=O)n2nc(OC(=O)c3ccccc3)cc2N)cc1	4	51*	23	35	i	-21
O=C1C(C=NCCCN2CCOCC2)=C(O)c2ccccc21	12	59*	7	1	i	1
CC(C)Cc1nnc(NC(=O)CCC(=O)N2CCCCC2)s1	.	.	.	.	i	-1
CC(=O)c1c(NCc2ccccc2)nc(=O)n(-c2ccccc2)c1C	11	70*	11	2	i	1
C/C(=N\Nc1ccc(Cl)c(C(=O)O)c1)c1cccc([N+](=O)[O-])c1	56*	32	32	39	i	1
Cc1ccccc1Cn1nnc2c1C(=O)c1ccccc1C2=O	3	6	7	2	.	25*
Cc1ccc(C)c(S(=O)(=O)/N=C2\C=C(NS(=O)(=O)c3ccccc3)C(=O)c3ccccc32)c1	.	.	.	.	i	4
CC(C)CCNC(=O)CN(Cc1ccc2c(c1)OCO2)C(=O)Cn1nnc(-c2cccs2)n1	-4	14	10	2	i	2
Cc1c(N=C/C=C2\N(C)c3ccccc3C2(C)C)c(=O)n(-c2ccccc2)n1C	-2	8	1	-2	i	4
O=C(c1ccco1)N1C(=O)c2cccc3cccc1c23	-6	0	-3	-12	.	0
COc1cccc(CNC(=O)CCCCCNC(=O)N2CCn3c2nc2ccccc23)c1	.	.	.	.	i	-4
CC(C)c1ccc(-c2noc(C3CCCN(C(=O)c4ccc(F)cc4F)C3)n2)cc1 (stereo unspecified)	61*	-10	3	-10	i	4
O=C(CSc1ccc2nnc(-c3ccccn3)n2n1)Nc1ccc(F)cc1	.	.	.	.	i	50*
CCc1ccc(CN2CCC(C(=O)Nc3ccc(Oc4ccccc4)nc3)CC2)o1	.	.	.	.	i	-2
CN(C)C(CNC(=O)c1cc(Br)ccc1Cl)c1ccco1 (stereo unspecified)	.	.	.	.	i	22*
O=C(CCCN1C(=O)c2cccc3cccc(c23)C1=O)NCc1cccnc1	20	39	49*	36	i	1
Cc1ccc2c(c1)c1c3n2CCCNC3CCC1 (stereo unspecified)	41*	-26	18	-13	i	6
O=C(Cn1nnc(-c2ccccc2)n1)OCc1csc(-c2ccccc2)n1	21	22	49*	12	i	-3
O=C(Nc1ccc(N2CCOCC2)cc1)c1cnccn1	.	.	.	.	i	4
CCOC(=O)C=Nc1c(N)n(C)c(=O)n(C)c1=O	-1	-19	20	9	i	2
C=CCNC(=O)CN(c1ccc(F)cc1)S(=O)(=O)c1ccc(OC)cc1	-2	4	54*	12	.	7
CCn1c(=S)[nH]c2nc3c(cc2c1=O)CCCC3	33	88*	14	10	i	-1
CC12C=CC3(O1)C(C(=O)N(c1cccnc1)C3C(=O)NC1CCCCC1)C2C(=O)Nc1ccccc1 (stereo unspecified)	11	72*	24	2	i	0
CC(C)c1ccc(-c2c(C#N)c(N)nc(SCC(=O)N3CCCCCC3)c2C#N)cc1	41*	-2	5	-6	i	2
CCN(Cc1ccccc1)c1ccc(/C=N/NS(=O)(=O)c2ccc(C)c([N+](=O)[O-])c2)cc1	-4	-8	-3	-4	i	-1
SMILES	thrombin 1536	KLK5 inh	FXIIa inh	FXIa inh 1536	Rce1 inhib	CTSL1 counter
C#CCOCCOCCOCCNc1nc(N2CCN(C(=O)CCCCCCCCCCNC(=O)Cn3cc(CCCCCN)nn3)CC2)nc(N2CCN(C(=O)CCCCCCCCCCNC(=O)[C@H]([C@@H](C)CC)n3cc(CCCCCN)nn3)CC2)n1	.	.	.	.	.	7
CC(C)C[C@H](NC(=O)OC(C)(C)C)c1nnc(SCC(=O)Nc2ccc(Br)cc2)o1	-3	1	0	-9	i	99*
O=C1Nc2ccccc2N2CCCC12 (stereo unspecified)	-4	-3	7	-3	i	71*
CCOc1cc2c(C#N)c(N3CCOCC3)nc(N)c2c(N)n1	2	110*	0	-3	i	0
O=c1oc(-c2cccnc2)nc2ccccc12	82*	9	-3	3	i	0
Cc1ccc(C(=O)Nc2cc(=O)n(C)c(=O)n2C)cc1C	-8	-25	6	-5	i	-1
Cc1cc(OCC(=O)C(C)(C)C)c2c(-c3ccccc3)cc(=O)oc2c1	.	.	.	.	i	5
O=C1c2ccccc2C(=O)N1OS(=O)(=O)c1ccccc1	34	-23	76*	43*	i	13
Cc1c(NC(=O)COc2cccc(Cl)c2Cl)c(=O)n(-c2ccccc2)n1C	.	.	.	.	i	23*
Cc1cc(-n2ccnc2)n2c(nc3ccccc32)c1C#N	16	24	106*	14	i	-1
O=C(Nc1cc(=O)c2ccccc2o1)N1CCOCC1	-5	-11	-7	9	i	0
Cc1ccc(S(=O)(=O)N(C)C)cc1NC(=O)Nc1ccccc1	2	3	17	3	i	4
CC(=O)Nc1ccc(S(=O)(=O)N[C@@H](C)C(=O)OCc2cc([N+](=O)[O-])cc3c2OCOC3)cc1	5	4	6	0	i	-6
CCOC(=O)c1c(C)[nH]c(C(=O)COC(=O)CNC(=O)C2CCCCC2)c1C	5	-2	18	7	i	27*
COc1ccc(-c2oc(NC(=O)CSc3ncn[nH]3)c(C#N)c2-c2ccc(OC)cc2)cc1	1	-186	16	-1	i	2
Cc1ccccc1NC1=C/C(=N\S(=O)(=O)c2ccc(C(=O)O)cc2)c2ccccc2C1=O	.	.	.	.	i	104*
O=C(Nc1ccc(C(=O)O)cc1)/C(=C\C=C\c1ccccc1)NC(=O)c1ccccc1Br	.	.	.	.	i	7
COc1ccc(C2=NN(C(N)=S)C(c3ccco3)C2)cc1 (stereo unspecified)	-5	0	.	-2	i	62*
Cc1ccc(C2=NN(CCC(=O)NCc3ccc4c(c3)OCO4)C(=O)CC2)cc1	-1	-21	10	4	i	1
